ChEMBL document CHEMBL4406863, “Effective Virtual Screening Strategy toward heme-containing proteins: Identification of novel IDO1 inhibitors” (Eur J Med Chem, 2019)
Calls of active or inactive are those of the source. No cut-off for these calls is given here.

Legend:
[1] = Cytotoxicity against human HeLa cells assessed as survival rate at 30 uM incubated for 24 hrs by MTT assay relative to control; assay type: cell-based; conditions: read-out: Activity
[2] = target: Indoleamine 2,3-dioxygenase 1 (Homo sapiens, UniProt P14902); test: Inhibition of IDO1 in IFN-gamma stimulated human HeLa cells assessed as reduction in kynurenine production using L-tryptophan as substrate incubated for 24 hrs; assay type: cell-based
[3] = target: Tryptophan 2,3-dioxygenase (Homo sapiens) (UniProt P48775); test: Inhibition of IFN-gamma-induced human TDO2 transfected in HeLa cells at 10 times IDO1 IC50 concentration using L-tryptophan as substrate incubated for 24 hrs relative to control; assay type: cell-based
Method in brief: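 HeLa cells transfected for 24 h with a human TDO2 plasmid, then reseeded at 5 × 10^3/well. After 6 h, IFN-γ and compounds added in medium with […] for 24 h. Supernatant treated with 6.1 N TCA at 50 °C for 30 min and centrifuged; kynurenine read with p-dimethylaminobenzaldehyde at 480 nm.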

HeLa = test: Effect on IDO1 expression in IFN-gamma-stimulated human HeLa cells at 3 times IDO1 IC50 for 24 hrs by western blot analysis; assay type: functional, cell-based
Method in brief: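 HeLa cells (2 × 10^5/well) exposed to human IFN-γ 100 ng/mL with or without compound for 24 h. Lysis in 50 mM Tris-HCl pH 8.0 with detergents and protease inhibitors, then 10% SDS-PAGE and PVDF transfer. Membrane blocked with 5% milk and probed with anti-IDO antibody and HRP secondary; band intensity quantified.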

CT26 [4] = test: Antitumor activity against mouse CT26 cells xenografted in immunodeficient BALB/c nude mouse assessed as reduction in tumour growth at 25 mg/kg, ip administered every two days for 17 days and measured at day 17 by vernier caliper method; assay type: functional, organism-based
Mus musculus [5] = test: Induction of apoptosis in BALB/c mouse xenografted with CT26 cells assessed as nuclear chromatin margination at 50 mg/kg via oral gavage for 17 days by H&E staining based analysis; assay type: functional, organism-based
Method in brief: (§1)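 Tumor tissue from the 17-day CT26/BALB/c gavage study stained with hematoxylin and eosin. Nuclei, cytoplasm and cell morphology assessed by microscopy.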

[6] = target: Indoleamine 2,3-dioxygenase 1 (Mus musculus) (UniProt P28776); test: Reversal of IDO1-mediated immunosuppression in mouse CT26 co-cultured with T-cells assessed as increase in IFN-gamma production measured after 48 hrs by ELISA
Method in brief: (§2)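 CT26 cells (1 × 10^5/well) exposed to compound ([…]) in medium with […] for 48 h. BALB/c splenic T cells resuspended in a 1:1 mix of this supernatant and RPMI/10% FBS with […] for 48 h. IFN-γ measured by ELISA; proliferation by MTT (1 mg/mL, 4 h, 37 °C, DMSO, 570 nm). Three replicate wells, mean ± SEM.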

[7] = target: Indoleamine 2,3-dioxygenase 1 (Mus musculus) (UniProt P28776); test: Reversal of IDO1-mediated immunosuppression in mouse CT26 co-cultured with T-cells assessed as ConA- stimulated differentiation of Treg cells at 0.3 uM measured after 48 hrs by FOXP3-APC based flow cytometry analysis (reference value: 11.4 %)
Mus musculus [8] = test: Induction of apoptosis in BALB/c mouse xenografted with CT26 cells assessed as cell shrinkage at 50 mg/kg via oral gavage for 17 days by H&E staining based analysis; assay type: functional, organism-based; method in brief: as §1
CT26 [9] = test: Antitumor activity against mouse CT26 cells xenografted in BALB/c mouse assessed as decrease in tumour growth at 50 mg/kg, po via gavage for 17 days by vernier caliper method; assay type: functional, organism-based
Mus musculus [10] = test: Induction of apoptosis in BALB/c mouse xenografted with CT26 cells assessed as nuclear chromatin condensation at 50 mg/kg via oral gavage for 17 days by H&E staining based analysis; assay type: functional, organism-based; method in brief: as §1
[11] = target: Indoleamine 2,3-dioxygenase 1 (Mus musculus) (UniProt P28776); test: Reversal of IDO1-mediated immunosuppression in mouse CT26 co-cultured with T-cells assessed as increase in T cell proliferation measured after 48 hrs by MTT assay; method in brief: as §2

Sequence of Indoleamine 2,3-dioxygenase 1 (P14902 whole entry): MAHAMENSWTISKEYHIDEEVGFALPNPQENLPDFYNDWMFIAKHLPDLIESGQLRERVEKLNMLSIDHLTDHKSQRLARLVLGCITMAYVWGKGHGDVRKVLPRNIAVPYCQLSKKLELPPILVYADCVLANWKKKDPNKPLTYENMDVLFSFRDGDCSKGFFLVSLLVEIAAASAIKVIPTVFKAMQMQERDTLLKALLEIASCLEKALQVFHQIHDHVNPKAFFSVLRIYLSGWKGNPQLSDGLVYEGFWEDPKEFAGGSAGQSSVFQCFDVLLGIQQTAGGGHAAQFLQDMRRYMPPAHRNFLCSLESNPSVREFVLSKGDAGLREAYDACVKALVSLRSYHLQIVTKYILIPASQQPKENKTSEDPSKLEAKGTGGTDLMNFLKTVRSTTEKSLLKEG
Sequence of Indoleamine 2,3-dioxygenase 1 (Mus musculus) (P28776 whole entry, looked up): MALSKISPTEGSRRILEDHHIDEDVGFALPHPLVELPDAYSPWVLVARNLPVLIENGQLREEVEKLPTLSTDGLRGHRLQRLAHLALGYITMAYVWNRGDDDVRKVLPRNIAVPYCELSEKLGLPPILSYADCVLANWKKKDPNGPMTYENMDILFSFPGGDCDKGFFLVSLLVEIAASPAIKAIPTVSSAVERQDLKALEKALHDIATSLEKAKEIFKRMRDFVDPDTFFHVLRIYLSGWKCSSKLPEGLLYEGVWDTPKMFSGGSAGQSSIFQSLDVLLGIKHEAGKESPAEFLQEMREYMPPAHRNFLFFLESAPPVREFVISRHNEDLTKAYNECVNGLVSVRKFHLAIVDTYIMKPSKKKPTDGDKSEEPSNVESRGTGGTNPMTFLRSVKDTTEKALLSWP
Sequence of Tryptophan 2,3-dioxygenase (Homo sapiens) (P48775 whole entry, looked up): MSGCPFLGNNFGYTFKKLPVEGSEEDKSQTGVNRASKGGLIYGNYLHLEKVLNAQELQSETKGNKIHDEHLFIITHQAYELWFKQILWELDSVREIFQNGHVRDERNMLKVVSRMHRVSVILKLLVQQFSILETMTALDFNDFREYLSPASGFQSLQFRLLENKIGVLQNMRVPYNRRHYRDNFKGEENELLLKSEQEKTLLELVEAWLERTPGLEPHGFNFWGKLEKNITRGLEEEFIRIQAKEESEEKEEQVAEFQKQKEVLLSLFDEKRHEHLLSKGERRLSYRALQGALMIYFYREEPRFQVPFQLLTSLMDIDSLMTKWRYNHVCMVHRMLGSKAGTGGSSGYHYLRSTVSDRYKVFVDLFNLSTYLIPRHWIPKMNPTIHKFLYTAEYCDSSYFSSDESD

Compound	viability at 24 h, 30 µM [1] [%]	IC50 [2] [µM]	also measured
NS(=O)(=O)c1ccc(NC(=O)Cn2cnc3scc(-c4ccco4)c3c2=O)cc1	77		
O=C(N/N=C/c1c(O)ccc2ccccc12)C(=O)Nc1cccc(C(F)(F)F)c1	59		
Cc1ccc(C2=Nn3c(CNc4ccc(F)cc4)nnc3SC2)cc1	110		
O=C(Cn1cnc2scc(-c3ccccc3)c2c1=O)NC(=O)Nc1ccccc1	85	> 30	
Cc1sc2ncn(CC(=O)NCc3ccccc3)c(=O)c2c1-c1ccc(Br)cc1	84		
COc1ccc(NC(=O)Cn2cnc3scc(-c4ccc(OC)c(OC)c4)c3c2=O)cc1	101	5.6	
CCNC(=O)C(=O)N/N=C/c1c(O)ccc2ccccc12	102	> 30	
CCC(Nc1ccc(Cl)cc1C)C(=O)N/N=C/c1ccccc1O (centres undefined)			inhibition [3]: < 20%; Activity (HeLa): inactive
Oc1ccccc1CN1CCCC(c2n[nH]cc2-c2ccc(Cl)cc2)C1 (centres undefined)	101	18.6	
c1ccc(C2=Nn3c(CN4CCc5ccccc54)nnc3SC2)cc1	98	> 30	
COc1ccccc1NCC(=O)N/N=C/c1c(O)ccc2ccccc12	114	8.6	
COc1cccc(NCc2nnc3n2N=C(c2cccc(OC)c2)CS3)c1	104	> 30	
CN(C)c1ccc(C(=O)N/N=C/c2c(O)ccc3ccccc23)cc1	114	21.1	
O=C(CSc1ccc(Cl)cc1)N/N=C/c1c(O)ccc2ccccc12	106	6	
CCOc1ccc(/C=N/NC(=O)c2c(O)ccc3ccccc23)cc1	112	27.3	
O=c1[nH]cc(F)c(=O)[nH]1			Activity (CT26 [4]): Active
O=C(N/N=C/c1c(O)ccc2ccccc12)Nc1ccccc1	102	> 30	
Cc1nc2ccccc2n1Cc1nnc2n1N=C(c1ccc(Cl)cc1)CS2	85		
COc1ccc(NC(=O)Cn2cnc3scc(-c4ccc(C)cc4)c3c2=O)cc1	107	3.2	Activity (Mus musculus [5]): Active; Activity [6]: Active; Activity [7]: 10.8%; Activity (Mus musculus [8]): Active; inhibition (CT26 [9]): Active; inhibition [3]: < 20%; Activity (HeLa): inactive; Activity (Mus musculus [10]): Active; Activity [11]: Active
Oc1ccc2ccccc2c1/C=N/Nc1nccs1	99	> 30	
NS(=O)(=O)NCCNc1nonc1C(=NO)Nc1ccc(F)c(Br)c1 [EPACADOSTAT]	92		
